Results of several laboratories.
Lines come from different studies, so protocols differ.
Target: Serine/threonine-protein kinase WNK2 (WNK2, Homo sapiens, UniProt Q9Y3S1)

Structure (SMILES) | assay | conditions | quantity | value
CCN(CC)CCNC(=O)c1c(C)[nH]c(/C=C2\C(=O)Nc3ccc(F)cc32)c1C | enzyme activity, inhibitor | 10 µM | inhibition | 23%
COCCOc1nc(-c2ccc(Cl)nc2)nc2c1CN(C(=O)c1ncn3ccccc13)CC2 | cell-free assay, competition with immobilised ligand | 0.1 µM | remaining binding | 100%
O=C1NC(=O)c2cc(Nc3ccc(F)cc3)c(Nc3ccc(F)cc3)cc21 | cell-free assay | 0.5 µM | remaining signal | 110%
CCCOc1ccc(OC)c(F)c1C(=O)c1ccc(C(=O)N[C@@H]2CNC[C@H]2NC(=O)c2ccc3[nH]ncc3c2)cc1 | enzyme activity, inhibitor | 10 µM | remaining activity | 92%
O=C(N1CCS(=O)(=O)CC1)N1C[C@H](c2ccc(OC(F)(F)F)cc2)C[C@H](c2nc(C3CC3)no2)C1 | cell-free assay, competition with immobilised ligand | 1 µM | remaining binding | 73%
CN(CCCC(F)(F)F)c1nccc(-c2cnn3ncccc23)n1 | binding | 1 µM | remaining binding | 100%
Cc1ccc(Nc2nccc(N(C)c3ccc4c(C)n(C)nc4c3)n2)cc1S(N)(=O)=O | enzyme activity, inhibitor | 10 µM | inhibition | 26%
CN1CC(Oc2cnc(C#N)cc2-c2ccn3nc(NC(=O)C4CC4)cc3c2)C1 | enzyme activity, inhibitor | 1 µM | inhibition | 8%
Cc1cc(NC(=O)c2cccc3cc(-c4cccc5[nH]nc(N)c45)ccc23)ccc1F | enzyme activity, inhibitor | 0.1 µM | activity vs control | 98%
O=C(Nc1cnn(-c2csc(C(=O)NC3COC3)c2)c1)Nc1ccccc1Cl | enzyme activity, inhibitor | 5 µM | remaining activity | 96.3%
CC(C)(C)c1nc(-c2cccc(NS(=O)(=O)c3c(F)cccc3F)c2F)c(-c2ccnc(N)n2)s1 | enzyme activity, inhibitor, radiometric | 1 µM | remaining activity | 103%
Nc1cnc(N2CCc3cc(S(=O)(=O)Nc4c(F)cc(Cl)cc4F)cc(N4CCCC4=O)c32)nc1 | cell-free assay, competition with immobilised ligand | 1 µM | remaining binding | 100%
CNC(=O)c1cc(Oc2ccc(NC(=O)Nc3ccc(Cl)c(C(F)(F)F)c3)cc2)ccn1 | enzyme activity, inhibitor | 10 µM | inhibition | 13%
CCN(CC)c1ccc(C2=NNC(=O)CC2C)cc1[N+](=O)[O-] (stereo not shown) | enzyme activity, inhibitor | 10 µM | remaining activity | 104%
O=C(NC[C@@H]1[C@H]2CN(C(=O)OCc3cc(C(F)(F)F)cc(C(F)(F)F)c3)C[C@@H]12)c1ccc2[nH]nnc2c1 | cell-free assay, competition with immobilised ligand | 1 µM | remaining binding | 84%
CC(C)(O)[C@H]1CC[C@H](Nc2ccc3ncc(-c4cccc(C(F)(F)F)c4)n3n2)CC1 | enzyme activity, inhibitor | 1 µM | remaining activity | 86.2%
CCCS(=O)(=O)Nc1ccc(F)c(C(=O)c2c[nH]c3ncc(-c4ccc(Cl)cc4)cc23)c1F | enzyme activity, inhibitor | 1 µM | inhibition | < 10%
CN([C@@H]1CCc2c(CC(=O)O)c3ccccc3n2C1)S(=O)(=O)c1ccc(F)cc1 | cell-free assay, competition with immobilised ligand | 1 µM | remaining binding | 92%
O=C1Nc2ccc(Cl)cc2C1=Cc1cc(Cl)c(O)c(Cl)c1 | cell-free assay | 0.5 µM | remaining signal | 115%
